{
  "source": "ChEMBL document CHEMBL4406881",
  "about": "“Design, synthesis and biological evaluation of benzoylacrylic acid shikonin ester derivatives as irreversible dual inhibitors of tubulin and EGFR” (Bioorg Med Chem, 2019)",
  "key": {"[1]": {"biological_target": "Tubulin (Homo sapiens) (UniProt P68371+Q9H4B7+P0DPH7+P68366+Q13509+Q71U36+P04350+Q3ZCM7+P07437+P68363+Q9BQE3+Q6PEY2+Q13885+Q9BVA1+Q9BUF5)", "assay": "Induction of tubulin depolymerization in human A549 cells at 4 to 8 uM after 24 hrs by DAPI staining based fluorescence microscopic analysis", "assay_type": "cell-based", "in_short": "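Cells were fixed in 4% paraformaldehyde, permeabilised with 1% Triton, and blocked with 5% BSA. Staining used anti-tubulin (1:200) overnight, then Cy3 anti-mouse IgG (1:1500) 1 h, then DAPI 1 µg/mL. Imaging by confocal microscopy.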"}, "[2]": {"system": "A549", "assay": "Inhibition of Wnt/beta-catenin signaling pathway in human A549 cells assessed as reduction in beta-catenin expression in cytoplasm by Western blot analysis", "assay_type": "cell-based", "in_short": "(§1)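 A549 cells in 6-well plates were lysed in RIPA buffer with protease inhibitors on ice for 30 min and cleared at 4 °C. Protein was quantified by BCA, run on SDS-PAGE and transferred to PVDF. Membranes were blocked with milk, probed with primary antibody (1:1000) overnight at 4 °C, then secondary antibody (1:3000-1:5000) 1 h at RT. Detection by ECL; band densitometry normalised to GAPDH (β-actin also used). Three independent experiments.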"}, "[3]": {"system": "A549", "assay": "Antitumor activity against ip dosed human A549 cells xenografted in Balb/c mouse assessed as inhibition of tumor growth administered once every two days for 32 days measured for every 2 days", "assay_type": "functional, organism-based", "in_short": "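Female BALB/c nude mice, 5-6 weeks old, injected in the flank with 6×10^6 A549 cells in 0.1 mL ice-cold PBS. After two weeks, tumours averaging 90 mm³ were allocated by volume to 5 groups of n = 8. Drugs in DMSO were given ip once every two days, 16 doses in total; a DMSO vehicle group served as control. Tumour volume (L×S²/2) and body weight were recorded every two days; mice were killed on day 32.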"}, "[4]": {"system": "A549", "assay": "Antiproliferative activity against human A549 cells assessed as reduction in cell viability after 24 hrs by MTT assay", "assay_type": "functional, cell-based", "conditions": "A549, 24 h"}, "[5]": {"system": "A549", "assay": "Cell cycle arrest in human A549 cells assessed as accumulation at G1 phase at 8 uM after 24 hrs by RNAse A/ PI staining based flow cytometric analysis (reference value: 73.30%)", "assay_type": "functional", "in_short": "(§2)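 A549 cells at 5.0×10^4 per well were grown 12 h at 37 °C. Treatment was 0, 2, 4 or 8 µM for 24 h, or 8 µM for 0, 12, 24 or 36 h. Cells were fixed in 70% ethanol at −20 °C for at least 12 h, then stained in PBS with 0.1 mg/mL RNase A and 5 µg/mL PI. At least 10,000 events per sample were collected by flow cytometry to give G0/G1, S and G2/M percentages.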"}, "[6]": {"system": "A549", "assay": "Induction of apoptosis in human A549 cells assessed as reduction in caspase-9 expression at 2 to 8 uM after 24 hrs by Western blot analysis", "assay_type": "functional, cell-based", "in_short": "as §1"}, "[7]": {"system": "A549", "assay": "Cell cycle arrest in human A549 cells assessed as accumulation at G2/M phase at 8 uM after 36 hrs by RNAse A/ PI staining based flow cytometric analysis (reference value: 12.65%)", "assay_type": "functional", "in_short": "as §2"}, "[8]": {"system": "A549", "assay": "Inhibition of Wnt/beta-catenin signaling pathway in human A549 cells assessed as increase in axin-2 expression by Western blot analysis", "assay_type": "cell-based", "in_short": "as §1"}, "[9]": {"system": "A549", "assay": "Induction of apoptosis in human A549 cells assessed as late apoptotic cells at 4 uM after 24 hrs by Annexin-V/PI staining based flow cytometry analysis (reference value: 5.69%)", "assay_type": "functional"}, "[10]": {"system": "A549", "assay": "Induction of apoptosis in human A549 cells assessed as early apoptotic cells at 4 uM after 24 hrs by Annexin-V/PI staining based flow cytometry analysis (reference value: 1.15%)", "assay_type": "functional"}, "[11]": {"system": "A549", "assay": "Induction of apoptosis in human A549 cells assessed as late apoptotic cells at 2 uM after 24 hrs by Annexin-V/PI staining based flow cytometry analysis (reference value: 5.69%)", "assay_type": "functional"}, "[12]": {"system": "A549", "assay": "Induction early apoptosis in human A549 cells assessed as increase in ROS generation after by flow cytometric analysis", "assay_type": "functional, cell-based", "in_short": "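Intracellular ROS measured in A549 cells seeded to about 75% confluence. After treatment, cells were stained with ROS detection solution at 37 °C for 20 min, washed three times in serum-free medium, and analysed by flow cytometry.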"}, "[13]": {"system": "A549", "assay": "Cell cycle arrest in human A549 cells assessed as accumulation at G2/M phase at 8 uM after 12 hrs by RNAse A/ PI staining based flow cytometric analysis (reference value: 12.65%)", "assay_type": "functional", "in_short": "as §2"}, "[14]": {"system": "A549", "assay": "Induction of apoptosis in human A549 cells assessed as early apoptotic cells at 8 uM after 36 hrs by Annexin-V/PI staining based flow cytometry analysis (reference value: 2.02%)", "assay_type": "functional"}, "[15]": {"system": "NCI-H1975", "assay": "Antiproliferative activity against human NCI-H1975 cells assessed as reduction in cell viability after 24 hrs by MTT assay", "assay_type": "functional, cell-based", "conditions": "NCI-H1975, 24 h", "in_short": "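MTT colorimetric assay. Cells in log phase in medium with 10% FBS were seeded at 10⁴ cells/well and left overnight at 37 °C, 5% CO₂ to reattach. Compounds were added at 0.1, 1, 10 and 100 μM in 10% FBS for 24 h. IC50 reported as mean ± SD of three independent experiments.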"}, "[16]": {"system": "A549", "assay": "Induction of apoptosis in human A549 cells assessed as viable cells at 8 uM after 24 hrs by Annexin-V/PI staining based flow cytometry analysis (reference value: 88.4%)", "assay_type": "functional", "conditions": "A549, 24 h, read-out: Activity", "in_short": "(§3)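 A549 cells seeded overnight at 37 °C, 5% CO2, then exposed to 0, 2, 4, 8 or 12 µM for 24 h (dose series) or 8 µM for 0, 12, 24, 36 h (time series). Harvested, PBS-washed, stained with Annexin V-FITC and PI in binding buffer 15 min at room temperature in the dark, analysed by flow cytometry; three independent experiments.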"}, "[17]": {"system": "A549", "assay": "Induction of apoptosis in human A549 cells assessed as high mitochondrial membrane potential at 12 uM after 12 hrs by JC-1 staining-based flow cytometric analysis (reference value: 90.6%)", "assay_type": "functional", "in_short": "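JC-1 staining of A549 cells treated for 12 h. CCCP-treated wells, 20 min at 37 °C, served as positive control. Collected cells were incubated with JC-1 solution at 37 °C for 30 min, washed, and analysed by flow cytometry for the fraction with high ΔΨm and for PI-positive cells. Results are mean ± S.E.M. of three replicates.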"}, "[18]": {"system": "A549", "assay": "Cell cycle arrest in human A549 cells assessed as accumulation at G1 phase at 4 uM after 24 hrs by RNAse A/ PI staining based flow cytometric analysis (reference value: 73.30%)", "assay_type": "functional", "in_short": "as §2"}, "[19]": {"system": "A549", "assay": "Induction of apoptosis in human A549 cells assessed as late apoptotic cells at 8 uM after 12 hrs by Annexin-V/PI staining based flow cytometry analysis (reference value: 6.55%)", "assay_type": "functional", "in_short": "as §3"}, "[20]": {"system": "A549", "assay": "Cell cycle arrest in human A549 cells assessed as accumulation at G1 phase at 8 uM after 24 hrs by RNAse A/ PI staining based flow cytometric analysis (reference value: 67.69%)", "assay_type": "functional", "in_short": "as §2"}},
  "note": "Active and inactive are the calls of the source. The rule behind the calls is not given here.",
  "data": [
    {"molecule": "CC(C)=CC[C@@H](OC(=O)/C=C\\C(=O)c1ccc(F)cc1)C1=CC(=O)c2c(O)ccc(O)c2C1=O", "values": [
      {"measurement": "Activity", "setting": "[1]", "value": "Active"},
      {"measurement": "inhibition", "setting": "[2]", "value": "Dose-dependent effect"},
      {"measurement": "Activity", "setting": "[3]", "value": "Dose-dependent effect"},
      {"measurement": "IC50", "setting": "[4]", "value": 4.37, "unit": "µM"},
      {"measurement": "Activity", "setting": "[5]", "value": 47.33, "unit": "%"},
      {"measurement": "Activity", "setting": "[6]", "value": "Active"},
      {"measurement": "Activity", "setting": "[7]", "value": 46.55, "unit": "%"},
      {"measurement": "inhibition", "setting": "[8]", "value": "Dose-dependent effect"},
      {"measurement": "Activity", "setting": "[9]", "value": 10.6, "unit": "%"},
      {"measurement": "Activity", "setting": "[10]", "value": 17.6, "unit": "%"},
      {"measurement": "Activity", "setting": "[11]", "value": 9.45, "unit": "%"},
      {"measurement": "Activity", "setting": "[12]", "value": "Dose-dependent effect"},
      {"measurement": "Activity", "setting": "[13]", "value": 19.4, "unit": "%"},
      {"measurement": "Activity", "setting": "[14]", "value": 43.8, "unit": "%"},
      {"measurement": "IC50", "setting": "[15]", "value": 9.43, "unit": "µM"},
      {"measurement": "viability at 8 µM", "setting": "[16]", "value": 37.1, "unit": "%"},
      {"measurement": "Activity", "setting": "[17]", "value": 38.6, "unit": "%"},
      {"measurement": "Activity", "setting": "[18]", "value": 59.17, "unit": "%"},
      {"measurement": "Activity", "setting": "[19]", "value": 10, "unit": "%"},
      {"measurement": "Activity", "setting": "[20]", "value": 42.59, "unit": "%"}
    ]}
  ]
}
